We go through 42 compounds from ChEMBL document CHEMBL3352122, “Design, synthesis and evaluation of 2-aminothiazole derivatives as sphingosine kinase inhibitors” (Bioorg Med Chem, 2014).

Each structure is given as a SMILES string. Calls of active or inactive are those of the source. The rule behind the calls is not given here.

A word on the inhibition: it is the relative decrease from the control value, in per cent. In general, IC50 refers to the concentration that gives 50% inhibition.

The target of series [1] is T1, Sphingosine kinase 2 (Homo sapiens) (UniProt Q9NRA0).
T1 sequence (whole entry): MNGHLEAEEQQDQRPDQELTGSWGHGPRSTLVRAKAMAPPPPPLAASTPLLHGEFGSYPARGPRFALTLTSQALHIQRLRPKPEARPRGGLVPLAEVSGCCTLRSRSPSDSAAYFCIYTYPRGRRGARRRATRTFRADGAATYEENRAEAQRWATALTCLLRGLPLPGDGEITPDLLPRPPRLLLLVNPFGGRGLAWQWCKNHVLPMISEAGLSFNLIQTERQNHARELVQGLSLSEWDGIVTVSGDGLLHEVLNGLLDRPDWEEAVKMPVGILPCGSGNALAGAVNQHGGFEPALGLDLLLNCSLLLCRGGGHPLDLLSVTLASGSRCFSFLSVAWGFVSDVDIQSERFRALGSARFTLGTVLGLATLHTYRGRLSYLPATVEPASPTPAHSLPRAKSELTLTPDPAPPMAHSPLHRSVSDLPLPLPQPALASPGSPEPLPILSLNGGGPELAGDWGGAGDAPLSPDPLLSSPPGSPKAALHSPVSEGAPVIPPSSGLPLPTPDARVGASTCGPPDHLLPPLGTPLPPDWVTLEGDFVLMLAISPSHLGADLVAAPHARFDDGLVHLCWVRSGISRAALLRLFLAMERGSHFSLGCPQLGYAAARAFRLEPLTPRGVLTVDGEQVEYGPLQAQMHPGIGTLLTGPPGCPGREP
Put plainly: Inhibition of human recombinant Sphk2 at 10 uM after 60 mins by ADP2 fluorescence intensity assay. Put shortly:
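Human recombinant SphK2 (stock 0.5 mg/mL in Tris-HCl pH 8.0/imidazole/DTT/glycerol) pre-incubated 15 min at RT with compound at 10 µM or DMSO. Reaction with D-erythro-sphingosine and ATP ran 60 min at RT at 10–15% substrate conversion. ADP was read by Transcreener ADP² FI competitive fluorescence against an ATP/ADP standard curve. % inhibition vs DMSO given as mean ± SEM of five independent experiments, one-sample t-test.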

The next series addresses T2, Sphingosine kinase 2 (Homo sapiens, UniProt Q9NRA0).
T2 sequence (Q9NRA0 whole entry): T1 sequence (whole entry)
As to the kind of experiment: Inhibition of human recombinant Sphk2 after 60 mins by ADP2 fluorescence intensity assay. In outline:
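Recombinant human SphK2 pre-incubated 15 min at RT with inhibitor at eight increasing concentrations, then reacted with D-erythro-sphingosine and ATP for 60 min at RT, keeping substrate conversion at 10–15% within the linear range. […] IC50 was derived from the concentration–inhibition data.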

Series [2] in a line: Cytotoxicity against human U937 cells at 30 uM after 24 hrs by LDH release assay. Format: cell-based. The conditions noted are these: u-937, 24 h. Put shortly:
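U937 cells seeded at 1.5 × 10⁴ cells/well, then exposed 24 h to increasing compound concentrations or DMSO vehicle. After centrifugation (250 × g, 4 min), LDH in the supernatant was measured as loss of membrane integrity. Detergent-induced maximum release was set to 100%. Three experiments, mean ± SE.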

With `CN(C)c1ccc(Nc2nc(-c3ccc(Cl)cc3)cs2)cc1`, the inhibition result in series [1] was “inactive”.

Regarding `COc1ccccc1Nc1nc(-c2ccc(Cl)cc2)cs1`, the inhibition result in series [1] is “inactive”. With `COc1ccccc1Nc1nc(C23CC4CC(CC(C4)C2)C3)cs1`, the inhibition in series [1] came to 19%. The same measure, in the same setting: with `Clc1ccc(-c2csc(Nc3ccc4c(c3)OCO4)n2)cc1` the entry was “inactive”; with `FC(F)(F)c1ccc(Nc2nc(-c3ccc(Cl)cc3)cs2)cc1`, “inactive”; with `COc1ccc(/C=C/C(=O)Nc2nccs2)cc1OC`, 26.5%.

Consider `c1cc2c(cc1Nc1nc(C34CC5CC(CC(C5)C3)C4)cs1)OCO2`, for which the inhibition in series [1] amounted to 41.3%. On the same count and under the same terms, the same measure for `OCc1ccc(Nc2nc(-c3ccc(Cl)cc3)cs2)cc1`: “inactive”. Still for that read-out and setting: the same measure for `Oc1ccc(Nc2nc(-c3ccc(Cl)cc3)cs2)cc1`: 15.5%; for `CSc1ccc(Nc2nc(C34CC5CC(CC(C5)C3)C4)c(C)s2)cc1`: “inactive”. Still for that read-out and setting: the same measure for `Oc1ccccc1Nc1nc(-c2ccc(Cl)cc2)cs1`: “inactive”; for `COc1cc(Nc2nc(C34CC5CC(CC(C5)C3)C4)cs2)cc(OC)c1OC`: 20.8%. Regarding `FC(F)(F)c1cc(Nc2nc(-c3ccc(Cl)cc3)cs2)cc(C(F)(F)F)c1`, the inhibition result in series [1] was “inactive”. Still for that read-out and setting: the same measure for `COc1ccc(Nc2nc(C34CC5CC(CC(C5)C3)C4)cs2)cc1OC`: “inactive”; for `COc1ccc(Nc2nc(-c3ccc(Cl)cc3)cs2)cc1`: “inactive”; for `Cc1cc(CS(=O)(=O)c2ccccc2)cc(OCc2ccc(CN3CCC[C@@H]3CO)cc2)c1`: 14.7%. Same read-out and setting: with `CN(C)c1ccc(Nc2nc(C34CC5CC(CC(C5)C3)C4)cs2)cc1` the entry was “inactive”. On the same count and under the same terms, the same measure for `Cc1csc(Nc2nc(C34CC5CC(CC(C5)C3)C4)c(C)s2)n1`: 20.9%. `Oc1cccc(Nc2nc(-c3ccc(Cl)cc3)cs2)c1`: in series [1], the inhibition entry was “inactive”. Take `COc1cc(Nc2nc(-c3ccc(Cl)cc3)c(C)s2)cc(OC)c1OC`: the inhibition entry in series [1] is “inactive”. As for `Cc1csc(Nc2nc(-c3nccs3)cs2)n1`, the inhibition in series [1] came to 50%. Further, on Sphingosine kinase 2, the IC50 was found to be 6.5 µM. The same compound gave an Activity in series [2] of 0.69%.

Regarding `COc1cc(/C=C/C(=O)Nc2nccs2)cc(OC)c1OC`, the inhibition in series [1] came to 26.6%. The same measure, in the same setting: with `COc1cc(Nc2nc(C34CC5CC(CC(C5)C3)C4)c(C)s2)cc(OC)c1OC` the figure was 21.5%; with `CSc1ccc(Nc2nc(-c3ccc(Cl)cc3)cs2)cc1`, “inactive”. On the same count and under the same terms, with `CC(C)c1ccc(Nc2nc(-c3ccc(Cl)cc3)cs2)cc1` the entry was “inactive”. As to `Clc1ccc(-c2csc(Nc3ccc4c(c3)OCCO4)n2)cc1`, in series [1], the inhibition result is “inactive”. Regarding `COc1ccc(Nc2nc(-c3ccc(Cl)cc3)cs2)cc1OC`, in series [1], the inhibition result is “inactive”. Still for that read-out and setting: with `Cc1csc(Nc2nc(-c3ccc(Cl)cc3)c(C)s2)n1` the figure was 19.2%.

Turning to `Cc1sc(Nc2ccc(O)cc2)nc1-c1ccc(Cl)cc1`, the inhibition entry in series [1] was “inactive”. For the compound `COc1ccc(Nc2nc(-c3ccc(Cl)cc3)c(C)s2)cc1`, in series [1], the inhibition entry is “inactive”. As to `CC(C)c1ccc(Nc2nc(C34CC5CC(CC(C5)C3)C4)cs2)cc1`, in series [1], the inhibition result is “inactive”. Take `CSc1ccc(Nc2nc(C34CC5CC(CC(C5)C3)C4)cs2)cc1`: the inhibition in series [1] worked out at 18.6%. Still for that read-out and setting: the same measure for `COc1ccc(Nc2nc(C34CC5CC(CC(C5)C3)C4)cs2)cc1`: “inactive”; for `COc1ccccc1Nc1nc(C23CC4CC(CC(C4)C2)C3)c(C)s1`: 41.6%; for `COc1cc(Nc2nc(-c3ccc(Cl)cc3)cs2)cc(OC)c1OC`: “inactive”.

`CSc1ccc(Nc2nc(-c3ccc(Cl)cc3)c(C)s2)cc1`: in series [1], the inhibition entry was “inactive”. On the same count and under the same terms, with `Oc1ccc(Nc2nc(-c3ccc(Br)cc3)cs2)cc1` the figure was 10.3%; with `Oc1ccc(Nc2nc(-c3nccs3)cs2)cc1`, “inactive”; with `COc1ccc(/C=C/C(=O)Nc2nc(-c3ccc(Cl)cc3)cs2)cc1OC`, 31.7%.

As for `COc1cc(/C=C/C(=O)Nc2nc(-c3ccc(Cl)cc3)cs2)cc(OC)c1OC`, the inhibition in series [1] is 32%. The same measure, in the same setting: the same measure for `FC(F)(F)Oc1ccc(Nc2nc(-c3ccc(Cl)cc3)cs2)cc1`: “inactive”; for `c1cc2c(cc1Nc1nc(C34CC5CC(CC(C5)C3)C4)cs1)OCCO2`: 31.7%.
